# Results reported in ChEMBL document CHEMBL4041524, “Synthesis and Characterization of a Novel γ-Aminobutyric Acid Type A (GABAA) Receptor Ligand That Combines Outstanding Metabolic Stability, Pharmacokinetics, and Anxiolytic Efficacy” (J Med Chem, 2016).
# Calls of active or inactive are those of the source. The calls are words filed in the database; no cut-off is given here.
# Legend:
# Liver = assay: Metabolic stability in rat liver microsomes assessed as compound remaining at 4 uM measured after 30 mins in presence of NADPH by LC-MS/MS analysis; format: ADME, microsome; details: 0.5 h
# Summary of the method: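 Human, mouse or rat liver microsomes were incubated with compound at 4 μM final for 30 min at 37 °C (n = 1). Percent of parent remaining was quantified by LC-MS/MS.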
# [1] = Total plasma concentration in Sprague-Dawley rat at 10 mg/kg, po measured after 60 mins by LC-MS/MS analysis; format: ADME, organism-based
# Summary of the method: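 Sprague-Dawley rats (n = 3 per time point) were given 10 mg/kg p.o. Total plasma concentrations were taken at 15, 30, 60 and 120 min. Brain levels of the dosed ligand and of the carboxylic acid metabolite were taken at 60 or 120 min.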
# Mus musculus = assay: Anxiolytic-like activity in Swiss Webster mouse marble burying model of anxiety assessed as suppression of marble burying activity at 30 mg/kg, ip administered 30 mins prior to test relative to vehicle-control; format: functional, organism-based
# Summary of the method: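 Male NIH Swiss Webster mice (n = 10) received vehicle or compound at 10 or 30 mg/kg i.p. 30 min before marble burying testing. Sedation-like behaviour was noted by observation. Analysis was ANOVA with Dunnett's test vs vehicle.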
# [2] = target: T1, GABA-A receptor; alpha-2/beta-3/gamma-2 (Homo sapiens) (UniProt P18507+P28472+P47869); assay: Modulation of recombinant GABA alpha2beta3gamma2 receptor (unknown origin) expressed in Xenopus laevis oocytes assessed as change in GABA-induced EC(3 to 6) current at 100 nM by two-electrode voltage clamp assay; format: cell-based
# Summary of the method: (§1)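 Xenopus laevis oocytes expressing α1, α2, α3 or α5 β3γ2 GABAARs were recorded by two-electrode voltage clamp. Modulation of the GABA EC3-6 current (taken as 100%) was tested at 100 nM, 1 μM and 10 μM in the same cells. Values are mean ± SEM, n = 3–4.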
# [3] = target: T1, GABA-A receptor; alpha-2/beta-3/gamma-2 (Homo sapiens); assay: Modulation of recombinant GABA alpha2beta3gamma2 receptor (unknown origin) expressed in Xenopus laevis oocytes assessed as change in GABA-induced EC(3 to 6) current at 10 uM by two-electrode voltage clamp assay; format: cell-based; summary of the method: as §1
# [4] = target: T2, GABA-A receptor; alpha-2/beta-3/gamma-2 (Homo sapiens, UniProt P18507+P28472+P47869); assay: Modulation of recombinant human GABA alpha2beta3gamma2 receptor expressed in HEK293 cells assessed as change in GABA-induced current at -80 mV holding potential preincubated for 3 mins followed by co-administration of GABA by electrophysiology method; format: cell-based
# T2 sequence (P18507 whole entry): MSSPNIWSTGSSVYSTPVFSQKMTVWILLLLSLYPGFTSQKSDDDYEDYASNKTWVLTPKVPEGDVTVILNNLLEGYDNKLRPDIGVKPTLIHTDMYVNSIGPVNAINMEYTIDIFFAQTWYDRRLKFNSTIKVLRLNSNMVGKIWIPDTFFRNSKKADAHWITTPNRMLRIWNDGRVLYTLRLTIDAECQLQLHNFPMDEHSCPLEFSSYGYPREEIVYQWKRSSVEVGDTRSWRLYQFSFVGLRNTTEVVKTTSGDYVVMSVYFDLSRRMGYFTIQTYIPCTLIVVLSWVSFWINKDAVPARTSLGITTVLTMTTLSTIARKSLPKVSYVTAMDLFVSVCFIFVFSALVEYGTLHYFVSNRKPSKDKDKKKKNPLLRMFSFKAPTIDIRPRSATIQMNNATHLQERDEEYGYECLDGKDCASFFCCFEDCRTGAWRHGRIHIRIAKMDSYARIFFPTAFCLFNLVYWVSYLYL
# T2 sequence (P28472 whole entry): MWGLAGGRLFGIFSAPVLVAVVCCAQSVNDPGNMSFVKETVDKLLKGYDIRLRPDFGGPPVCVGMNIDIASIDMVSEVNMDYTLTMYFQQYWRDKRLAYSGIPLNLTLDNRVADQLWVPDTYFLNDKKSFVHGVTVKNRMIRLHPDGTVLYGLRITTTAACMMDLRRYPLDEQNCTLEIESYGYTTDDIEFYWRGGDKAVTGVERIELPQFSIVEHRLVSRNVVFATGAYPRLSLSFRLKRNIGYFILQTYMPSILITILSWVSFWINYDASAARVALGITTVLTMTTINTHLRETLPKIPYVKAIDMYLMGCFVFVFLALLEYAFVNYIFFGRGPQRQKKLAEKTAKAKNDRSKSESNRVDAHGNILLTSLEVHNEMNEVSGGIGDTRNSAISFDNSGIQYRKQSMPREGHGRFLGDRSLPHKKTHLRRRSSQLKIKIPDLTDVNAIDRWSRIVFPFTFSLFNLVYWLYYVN
# T2 sequence (P47869 whole entry): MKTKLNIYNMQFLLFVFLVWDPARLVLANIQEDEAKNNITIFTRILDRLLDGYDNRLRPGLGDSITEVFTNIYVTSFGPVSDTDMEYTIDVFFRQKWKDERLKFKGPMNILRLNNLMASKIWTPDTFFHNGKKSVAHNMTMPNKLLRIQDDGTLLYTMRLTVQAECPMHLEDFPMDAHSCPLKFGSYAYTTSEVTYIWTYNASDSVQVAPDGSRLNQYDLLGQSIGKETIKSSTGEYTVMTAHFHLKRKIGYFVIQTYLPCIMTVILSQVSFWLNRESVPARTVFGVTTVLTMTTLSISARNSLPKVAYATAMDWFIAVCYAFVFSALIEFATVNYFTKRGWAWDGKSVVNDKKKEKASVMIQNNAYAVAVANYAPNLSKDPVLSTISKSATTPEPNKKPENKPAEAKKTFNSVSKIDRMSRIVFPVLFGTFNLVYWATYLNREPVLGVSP
# [5] = Clearance in femoral artery/vein cannulated Sprague-Dawley rat at 1 mg/kg, iv administered […] as single dose by LC-MS/MS analysis; format: ADME, organism-based; details: in vivo
# Summary of the method: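 Male Sprague-Dawley rats (n = 3 per time point) were dosed 1 mg/kg i.v. or 10 mg/kg i.p. Plasma concentrations were measured at set time points. Clearance, Vdss and T½ came from the i.v. arm, and AUC, Cmax and Tmax from the i.p. arm.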
# [6] = Total plasma concentration in Sprague-Dawley rat at 10 mg/kg, ip measured after 4 hrs; format: ADME, organism-based
# Summary of the method: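 Rats were given 10 mg/kg i.p. (n = 3), and total plasma and brain concentrations were measured at 4 h. Unbound concentrations were calculated as Fu × total concentration, and Kp,uu = Cu,brain/Cu,plasma.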
# Rattus norvegicus = assay: Anxiolytic like activity in water-deprived Sprague-Dawley rat assessed as increase in water drinking time during punished period at 20 mg/kg, po administered 30 mins prior to testing by Vogel conflict test relative to control; format: functional
# Summary of the method: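 Water-deprived male Sprague-Dawley rats (n = 6–8) drank during unpunished and punished periods, with licking suppressed by mild shock in punished periods. Compounds were given 30 min before testing. Analysis was ANOVA with Dunnett's test.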
# [7] = target: T1, GABA-A receptor; alpha-2/beta-3/gamma-2 (Homo sapiens); assay: Modulation of recombinant GABA alpha2beta3gamma2 receptor (unknown origin) expressed in Xenopus laevis oocytes assessed as change in GABA-induced EC(3 to 6) current by two-electrode voltage clamp assay; format: cell-based; summary of the method: as §1
# [8] = target: GABA-A receptor; alpha-3/beta-3/gamma-2 (Homo sapiens) (UniProt P18507+P28472+P34903); assay: Modulation of recombinant GABA alpha3beta3gamma2 receptor (unknown origin) expressed in Xenopus laevis oocytes assessed as change in GABA-induced EC(3 to 6) current by two-electrode voltage clamp assay; format: cell-based; summary of the method: as §1
compound,measurement,setting,value
C#Cc1ccc2c(c1)C(c1ccccn1)=NCc1c(-c3cnco3)ncn1-2,Stability,Liver,90%
same,concentration at 1 h,[1],3.91 µM
same,Activity,Mus musculus,Active
same,Activity,[2],100%
same,Activity,[3],258%
same,EC50,[4],118 nM
same,clearance,[5],21.7 mL/min/kg
same,concentration at 4 h,[6],2.13 µM
same,Activity,Rattus norvegicus,330%
same,Activity,[7],Dose-dependent effect
same,Activity,[8],Dose-dependent effect
